Laboratory results published in article PMC9924909 (Brain, 2022).
“And” between values parts separate entries of the source, which are not always exact repeats. Identical values can stand only once. “Also recorded” adds a separate entry of the source.

Key:
[1] = system: glucosylsphingosine; experiment: Glucosylsphingosine concentration in plasma and CSF, LEAP trial; type: in vivo, human
Outline: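 CSF collected by lumbar puncture at baseline and Weeks 1, 4, 26, 52; plasma at baseline and Weeks 1, 4, 12, 26, 39, 52. Dosing was oral test compound 15 mg once daily with maintenance IV enzyme replacement. LLOQ: glucosylceramide 0.1 μg/ml plasma, 2.0 ng/ml CSF; glucosylsphingosine 5.0 ng/ml plasma, 5 pg/ml CSF. Change from baseline summarised as median percentage with interquartile range and 95% CI.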

[2] = system: adults with GD3; experiment: Resting functional MRI connectivity; type: in vivo, human
Outline: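 Resting-state BOLD fMRI at baseline, Week 26 and Week 52, analysed centrally and blinded. Regions of interest came from FreeSurfer segmentation masks, using parcellation of the baseline high-resolution 3D-T1 image. Full and partial connectivity were computed between resting-state networks 1, 2, 3, 6, 7 and 8 using published template maps.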

[3] = system: CYP3A; conditions: no reference given; cited from earlier work
[4] = system: adults with GD3; experiment: Safety and tolerability, LEAP trial; type: in vivo, human; conditions: 1 year, 11 patients
Outline: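 Open-label, single-arm study at six centres: 11 adults with GD3 took oral test compound 15 mg once daily with maintenance IV imiglucerase every 2 weeks (stable doses 38.5–125 U/kg). Safety and tolerability were assessed over 52 weeks. No pre-specified statistical testing.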

[5] = baseline to Week 52, 11 patients
[6] = individual patients, baseline to Week 52
[7] = venglustat in combination with imiglucerase

CC(C)(NC(=O)O[C@@H]1CN2CCC1CC2)c1csc(-c2ccc(F)cc2)n1 [Venglustat]
median glucosylsphingosine reduction in CSF [1, 5]: 70% | median glucosylsphingosine reduction in plasma [1, 5]: 56% | Glucosylsphingosine concentration, CSF, Change [1, 6]: −72 pg/ml and −23.2 pg/ml and −30.2 pg/ml and +75.8 pg/ml and −15.75 pg/ml and −53.5 pg/ml and −9.8 pg/ml and −14.3 pg/ml and −17.3 pg/ml and −32.7 pg/ml and −35.7 pg/ml | Glucosylsphingosine concentration, CSF, Percentage change [1, 6]: −72% and −48% and −44.7% and +313.2% and −69.7% and −95.5% and −46% and −71.1% and −87.4% and −75.7% and −70.3% | Glucosylsphingosine concentration, Plasma, Change [1, 6]: −3.2 ng/ml and −18.9 ng/ml and −33 ng/ml and +69 ng/ml and −3.79 ng/ml and −22.5 ng/ml and −6.28 ng/ml and −8.67 ng/ml and −8.07 ng/ml and −4.5 ng/ml and −31.3 ng/ml | Glucosylsphingosine concentration, Plasma, Percentage change [1, 6]: −56.1% and −50.7% and −41.4% and +43.4% and −60.3% and −57.8% and −71.5% and −59.8% and −47.8% and −23.3% and −64% | functional connectivity relative to baseline ([2]; Weeks 26 and 52, patients with venglustat exposure (fMRI Group A)): stronger connectivity | maximal increased correlation coefficient ([2]; fMRI Group A (nine patients)): 0.19 ± 0.16 | metabolism by CYP3A [3]: principally metabolized by the CYP3A cytochrome complex | adverse event: acne [4]: two events in two patients | adverse event: back pain [4]: nine events in five patients | adverse event: diarrhoea [4]: two events in two patients | adverse event: headache [4]: ten events in six patients | adverse event: upper respiratory tract infection [4]: two events in two patients | adverse event: vomiting [4]: two events in two patients | severity of most adverse events [4]: mild or moderate, transient | deaths and serious adverse events ([4]; venglustat 15 mg once daily in combination with imiglucerase): no deaths, serious adverse events; also recorded: no deaths or serious adverse events | discontinuation of study treatment [4, 7]: no patient discontinued | patients with at least one adverse event [4, 7]: 11
